Reference: paper PMC4111403 (Journal of Medicinal Chemistry, 2014)

What was measured:
[1] = test system: acetylated α-tubulin (AcTub) in QBI293 cells; assay: QBI293 cell AcTub; assay type: cell-based; conditions: for activity in AcTub assay: 1 μM; for increase of cellular AcTub (words, Figure 2): compared with 1
Procedure, shortened: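 QBI293 cells are an HEK293 derivative. Tubulin acetylation, which occurs on polymerized tubulin, serves as the cellular read-out of MT stabilization. Test compounds were run at 0.1 or 1 μM. AcTub was expressed relative to vehicle-treated cells and to a 0.1 μM reference MT-stabilizer positive control. Significance was assessed by two-tailed t-test.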

[2] = Brain and plasma compound concentration 1 h after ip injection; assay type: in vivo, CD1 mice; conditions: 1 h after ip injection of 5 mg/kg, mouse
Procedure, shortened: (§1)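 Dosing in 2-month-old CD1 mice (20 g average). Brain hemispheres homogenized by sonication in 10 mM ammonium acetate pH 5.7 (1:2 w/v); plasma from EDTA blood centrifuged 4500g, 10 min, 4 °C. Samples precipitated with acetonitrile, spun 15 000g, then analysed by UPLC–MS/MS with positive ESI and MRM. Quantified against brain- and plasma-matrix standard curves spanning 0.005–5 μM.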

tau transgenic (Tg) mice = conditions: tau Tg mice with brain stem and spinal cord tau pathology ref 5; cited from earlier work
[3] = 16 h brain and plasma PK study after ip dosing; assay type: in vivo, CD1 mice; conditions: for brain penetration / BBB permeability: mouse, ip dosing; for half-life: CD1, mouse, ip, 5 mg/kg
Procedure, shortened: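 2-month-old CD1 mice (20 g average). Plasma from EDTA-collected blood spun 4500g, 10 min, 4 °C; brain hemispheres sonicated in 10 mM ammonium acetate pH 5.7 (1:2 w/v). Acetonitrile-precipitated supernatants quantified by LC–MS/MS (positive ESI, MRM) against spiked-matrix standards 0.005–5 μM.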

β-tubulin = β-tubulin ref 28; cited from earlier work
human Pgp = human Pgp (Homo sapiens, UniProt P08183); assay: Pgp-interaction assay; assay type: cell-based; conditions: NCI/ADR-RES cells
Chain of human Pgp (P08183 whole entry): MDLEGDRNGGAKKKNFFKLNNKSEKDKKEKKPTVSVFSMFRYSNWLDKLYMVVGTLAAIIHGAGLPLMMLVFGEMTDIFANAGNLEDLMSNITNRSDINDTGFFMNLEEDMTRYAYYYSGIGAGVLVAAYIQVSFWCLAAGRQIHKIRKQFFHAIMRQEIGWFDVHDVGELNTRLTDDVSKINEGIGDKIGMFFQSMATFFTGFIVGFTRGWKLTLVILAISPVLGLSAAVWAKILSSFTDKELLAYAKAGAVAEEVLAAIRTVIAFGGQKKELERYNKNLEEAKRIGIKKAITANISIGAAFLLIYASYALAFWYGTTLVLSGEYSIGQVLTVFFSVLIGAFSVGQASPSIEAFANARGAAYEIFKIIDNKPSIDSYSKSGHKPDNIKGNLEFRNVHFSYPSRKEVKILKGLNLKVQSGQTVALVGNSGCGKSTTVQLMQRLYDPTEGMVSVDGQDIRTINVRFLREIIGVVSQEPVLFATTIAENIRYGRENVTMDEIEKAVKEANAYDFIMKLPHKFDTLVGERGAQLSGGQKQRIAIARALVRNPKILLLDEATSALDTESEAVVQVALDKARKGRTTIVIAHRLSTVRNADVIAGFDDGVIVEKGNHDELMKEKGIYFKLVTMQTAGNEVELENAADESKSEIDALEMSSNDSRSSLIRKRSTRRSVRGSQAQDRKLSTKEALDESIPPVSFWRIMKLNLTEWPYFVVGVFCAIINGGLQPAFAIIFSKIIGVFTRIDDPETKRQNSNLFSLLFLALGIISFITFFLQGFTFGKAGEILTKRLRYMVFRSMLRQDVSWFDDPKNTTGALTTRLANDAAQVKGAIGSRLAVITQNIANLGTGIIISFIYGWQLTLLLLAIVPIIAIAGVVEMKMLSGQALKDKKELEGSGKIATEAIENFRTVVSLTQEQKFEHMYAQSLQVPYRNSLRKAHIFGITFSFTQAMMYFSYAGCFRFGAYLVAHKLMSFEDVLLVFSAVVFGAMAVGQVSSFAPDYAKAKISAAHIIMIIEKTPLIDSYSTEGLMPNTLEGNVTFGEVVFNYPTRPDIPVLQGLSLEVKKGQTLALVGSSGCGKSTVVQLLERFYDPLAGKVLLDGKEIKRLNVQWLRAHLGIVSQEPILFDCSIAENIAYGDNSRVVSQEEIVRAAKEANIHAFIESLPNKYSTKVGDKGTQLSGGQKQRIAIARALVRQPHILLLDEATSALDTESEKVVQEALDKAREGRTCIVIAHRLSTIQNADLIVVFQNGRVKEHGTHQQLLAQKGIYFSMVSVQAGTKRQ

QBI293 cells = assay: AcTub immunofluorescence of QBI293 cells; assay type: cell-based; conditions: 4 h incubation; 2 at 100 nM, colchicine at 1 μM
[4] = test system: Pgp-expressing cancer cell lines; conditions: cited from earlier work
[5] = Brain and plasma levels 2 h after oral administration; assay type: in vivo, mice; conditions: 2 h after oral administration of 10 mg/kg
Procedure, shortened: as §1

[6] = Unbound fraction in brain homogenate by equilibrium dialysis; assay type: in vitro ADME; conditions: ratio of brain Fu values
[7] = test system: AcTub levels in brain homogenates; assay: Brain pharmacodynamic effect: AcTub levels in brain homogenates; assay type: in vivo, WT mice; conditions: 1 mg/kg daily ip for 4 or 6 days, n = 3
Pgp transporter = conditions: cited from earlier work
[8] = test system: AcTub levels in brain homogenates; conditions: single ip injection 1–6 mg/kg, mice ref 4; cited from earlier work
[9] = test system: acetylated α-tubulin (AcTub) in QBI293 cells; conditions: 50–500 nM concentrations ref 8; cited from earlier work

5-(4-Chlorophenyl)-6-methyl-4-(2,4,6-trifluorophenyl)pyridazin-3(2H)-one [Compound 6, reference compound]
activity in AcTub assay [1]: essentially inactive | AcTub fold-change relative to vehicle control ([1]; compound at 1 μM): 1.5 ± 0.8^ns fold-change

(S)-N-(3-(4-(5-Chloro-7-((1,1,1-trifluoropropan-2-yl)amino)[1,2,4]triazolo[1,5-a]pyrimidin-6-yl)-3,5-difluorophenoxy)propyl)pivalamide [Compound 16]
AcTub fold-change relative to vehicle control ([1]; compound at 1 μM): 2.4 ± 0.9 fold-change | AcTub fold-change relative to 0.1 μM 2 ([1]; compound at 1 μM, relative to positive control 0.1 μM 2): 0.7 ± 0.1 fold-change | B/P (brain-to-plasma ratio) [2]: 0.12 ± 0.03 | brain concentration [2]: 170 ± 10 nM | plasma concentration [2]: 1500 ± 500 nM

CC(=O)O[C@H]1C(=O)[C@@]2(C)[C@H]([C@H](OC(=O)c3ccccc3)[C@]3(O)C[C@H](OC(=O)[C@H](O)[C@@H](NC(=O)c4ccccc4)c4ccccc4)C(C)=C1C3(C)C)[C@]1(OC(C)=O)CO[C@@H]1C[C@@H]2O [paclitaxel]
effect on neurodegenerative phenotype of tau Tg mice (tau transgenic (Tg) mice): improve the neurodegenerative phenotype

CNCCCOc1cc(F)c(-c2c(Cl)nc3ncnn3c2N[C@@H](C)C(F)(F)F)c(F)c1 [Compound 2, (S)-5-Chloro-6-(2,6-difluoro-4-(3-(methylamino)propoxy)phenyl)-N-(1,1,1-trifluoropropan-2-yl)[1,2,4]triazolo[1,5-a]pyrimidin-7-amine]
brain penetration / BBB permeability [3]: negligible brain penetration | increase of cellular AcTub (words, Figure 2) [1]: significant increase | competition for the taxane/epothilone binding site (β-tubulin): not to compete | effect on vinblastine binding (β-tubulin): did affect vinblastine binding | effect on Pgp function (calcein-AM transport) (human Pgp): did not interfere appreciably with Pgp function | AcTub staining by immunofluorescence (QBI293 cells): large increase in AcTub-positive structures | activity against Pgp-expressing cancer cell lines [4]: active

Cc1nnc(Cl)c(-c2c(F)cc(F)cc2F)c1-c1ccc(Cl)s1 [Compound 7, 3-Chloro-5-(5-chlorothiophen-2-yl)-6-methyl-4-(2,4,6-trifluorophenyl)pyridazine, reference compound]
activity in AcTub assay [1]: essentially inactive

C[C@H](Nc1c(-c2c(F)cc(OCCCN(C)C)cc2F)c(Cl)nc2ncnn12)C(F)(F)F [Compound 9, (S)-5-Chloro-6-(4-(3-(dimethylamino)propoxy)-2,6-difluorophenyl)-N-(1,1,1-trifluoropropan-2-yl)[1,2,4]triazolo[1,5-a]pyrimidin-7-amine]
half-life ([3]; brain): > 2 h | half-life ([3]; plasma): > 2 h | brain penetration / BBB permeability [3]: relatively limited | brain and plasma levels after oral dosing [5]: micromolar levels | increase of cellular AcTub (words, Figure 2) [1]: large increase | AcTub fold-change relative to vehicle control (numbers in parentheses) ([1]; compound at 0.1 μM): (2.0 ± 1.4) fold-change | effect on Pgp function (calcein-AM transport) (human Pgp): did not interfere appreciably with Pgp function | brain Fu value of 9 relative to 20 [6]: ~3 fold | PD response: AcTub level in brain [7]: significant PD response

C[C@H](Nc1nc(-c2cnccn2)nc(Cl)c1-c1c(F)cc(F)cc1F)C(F)(F)F [Compound 20, (S)-6-Chloro-2-(pyrazin-2-yl)-5-(2,4,6-trifluorophenyl)-N-(1,1,1-trifluoropropan-2-yl)pyrimidin-4-amine]
brain penetration / BBB permeability [3]: can readily partition across the BBB | brain and plasma levels after oral dosing [5]: micromolar levels | increase of cellular AcTub (words, Figure 2) [1]: large increase | effect on Pgp function (calcein-AM transport) (human Pgp): did not interfere appreciably with Pgp function | PD response: AcTub level in brain [7]: significant PD response

COc1cc2c(c(OC)c1OC)-c1ccc(OC)c(=O)cc1[C@@H](NC(C)=O)CC2 [colchicine]
AcTub staining by immunofluorescence (QBI293 cells): significant loss of AcTub staining

C/C1=C/C[C@@H](/C(C)=C/c2csc(C)n2)OC(=O)C[C@H](O)C(C)(C)C(=O)[C@H](C)[C@@H](O)[C@@H](C)CCC1 [Compound 1, epothilone D]
Pgp transporter inhibition (Pgp transporter): inhibitor of the Pgp transporter | elevation in AcTub levels in brain homogenates [8]: significant elevation | elevation of AcTub levels in cells [9]: significant elevation

CC(C)Nc1c(-c2c(F)cc(F)cc2F)c(Cl)nc2nccnc12 [Compound 37, 6-Chloro-N-isopropyl-7-(2,4,6-trifluorophenyl)pyrido[2,3-b]pyrazin-8-amine]
activity in AcTub assay [1]: essentially inactive
